A short description of data set [1]: Metabolic stability in monkey liver microsomes assessed as intrinsic clearance. The data set is classed as ADME, Macaca mulatta, Microsome. Particulars: rhesus monkey, read-out: CLH. On the technique in general: Liver microsomes are a subcellular fraction often used to study metabolism.
For data set [2], the target named is Potassium voltage-gated channel subfamily KQT member 5 (Homo sapiens) (UniProt Q9NR82). The data set can be described thus: Agonist activity at human KCNQ5 channel expressed in CHO cells assessed as amplitude change of outward current at 0.1 uM by patch clamp method. In kind it is cell-based. Particulars: filed as agonist. In a few lines: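 Whole-cell patch clamp at room temperature on CHO cells (DMEM/F12, 10% FBS) transiently co-transfected with EGFP and hKCNQ1, rKCNQ2, rKCNQ3 A278T, hKCNQ4 or hKCNQ5; KCNQ2/3 at 1:1 cDNA ratio. Pipette solution 145 mM KCl, 5 mM MgATP, pH 7.3; bath 140 mM NaCl, 5 mM KCl, pH 7.4, under perfusion. V1/2 from Boltzmann fits; I/I0 is current amplitude with versus without compound; n = 4−6.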

Data set [3] can be described thus: AUC(0 to t) in Sprague-Dawley rat blood at 6 mg/kg, po measured upto 24 hrs by LC-MS/MS method. In kind it is ADME, organism-based. Further details: time < 24 hrs, dose 6 mg/kg, route po. Summed up:
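Separate experiment in male SD rats given 6 mg/kg orally; blood and brain concentrations measured concurrently. Samples extracted with acetonitrile (brain homogenized in 10 volumes acetonitrile and sonicated) and analysed by LC−MS/MS; AUC0−t by trapezoidal method.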

Data set [4] concerns the target Cytochrome P450 1A2 (Homo sapiens, UniProt P05177). The data set can be described thus: Time dependent inhibition of human liver microsome CYP1A2 preincubated for 0.5 hrs in absence of NADPH followed by substrate addition by LC-MS/MS method. In kind it is ADME, microsomes. Summed up: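 Human liver microsomes preincubated 0.5 h with 0.10–50 μM test compound, with or without NADPH, then CYP-specific probe substrate added and incubation continued. Metabolite measured by LC-MS/MS; % activity remaining relative to no-compound control; IC50 fitted by Probit model. For CYP3A4, midazolam 1′-hydroxylation and testosterone 6β-hydroxylation were read separately.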

A short description of data set [5]: Neurotoxicity in Kunming mouse assessed as motor impairment rate at 90 mg/kg, po after 1 hr by rotarod test. In kind it is toxicity, organism-based. The following applies: in vivo. Summed up: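 Male KM mice dosed intragastrically with compound freshly suspended in 0.5% CMC-Na. Rotarod performance scored 1 h after dosing as the fraction of animals showing motor impairment. Fisher's exact test versus vehicle; TD50 from nonlinear dose−response fit.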
For orientation: In the rotarod test animals must keep their balance on a rotating rod.

The target in data set [6] is CYP1A2 (Homo sapiens, UniProt P05177). The data set can be described thus: Inhibition of human liver microsome CYP1A2 at 0.10 to 50 uM preincubated with NADPH for 0.5 hrs followed by substrate addition by LC-MS/MS method relative to control. In kind it is ADME. Particulars: liver microsomes, dose 0.1-50 µM.
Data set [7] can be described thus: Metabolic stability in dog liver microsomes assessed as intrinsic clearance. The data set is classed as ADME, Canis lupus familiaris, Microsome. The following applies: read-out: CLH.
The nature of data set [8]: AUC(0 to t) in Kunming mouse brain at 5 mg/kg, po measured upto 24 hrs by LC-MS/MS method. The data set is classed as ADME, organism-based. Details: dose 5 mg/kg, time < 24 hrs, route po. Summed up:
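KM male mice (18−24 g), fasted 12 h before and 2 h after dosing. HN37 given orally at 5 mg/kg in 5% DMSO/5% Tween 80/90% saline, or iv at 2 mg/kg after dilution in saline with 1% Tween 80; n = 3 per time point. Blood sampled 0.25–24 h (from 0.083 h after iv); whole brain taken after oral dosing. Plasma and brain extracted with acetonitrile, quantified by LC−MS/MS; AUC0−t by trapezoidal method.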

For data set [9], the target named is CYP3A4 (Homo sapiens, UniProt P08684). The data set can be described thus: Inhibition of human liver microsome CYP3A4 at 0.10 to 50 uM preincubated with NADPH for 0.5 hrs followed by substrate addition by LC-MS/MS method relative to control. Particulars: liver microsomes, dose 0.1-50 µM. In kind it is ADME. Summed up:
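Human liver microsomes preincubated 0.5 h with 0.10−50 μM compound, with or without NADPH, then CYP-specific probe substrates added (CYP3A4 with midazolam 1′-hydroxylation and with testosterone 6β-hydroxylation). Metabolites quantified by LC−MS/MS; % activity remaining computed against no-compound control. IC50 fitted by Probit model; ratio = IC50(−NADPH)/IC50(+NADPH).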

The test system of data set [10] is Mus musculus. The data set can be described thus: Anticonvulsant activity in MES induced Kunming mouse model of seizure at 100 mg/kg, po. The data set is classed as functional. Summed up: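 MES test in male KM mice. Compounds freshly suspended in 0.5% CMC-Na and given by gavage at 20 mL/kg; 160 V stimulus through ear clips. Protection scored as absence of hindlimb tonic extension; time course at 0.25, 0.5, 1 and 2 h, otherwise tested at 1 h. ED50 from dose−response by nonlinear regression; Fisher's exact test versus vehicle.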

The text below walks through data of ChEMBL document CHEMBL5149984, “Discovery of HN37 as a Potent and Chemically Stable Antiepileptic Drug Candidate” (J Med Chem, 2021).

One may read the AUC(0-t) as exposure summed from dosing to a finite time, without extrapolation to infinity. A word on the IC50: it is the concentration that inhibits the measured activity by half. In general, inhibition refers to how much of the control response was suppressed.

Sequence of Cytochrome P450 1A2 (P05177 whole entry): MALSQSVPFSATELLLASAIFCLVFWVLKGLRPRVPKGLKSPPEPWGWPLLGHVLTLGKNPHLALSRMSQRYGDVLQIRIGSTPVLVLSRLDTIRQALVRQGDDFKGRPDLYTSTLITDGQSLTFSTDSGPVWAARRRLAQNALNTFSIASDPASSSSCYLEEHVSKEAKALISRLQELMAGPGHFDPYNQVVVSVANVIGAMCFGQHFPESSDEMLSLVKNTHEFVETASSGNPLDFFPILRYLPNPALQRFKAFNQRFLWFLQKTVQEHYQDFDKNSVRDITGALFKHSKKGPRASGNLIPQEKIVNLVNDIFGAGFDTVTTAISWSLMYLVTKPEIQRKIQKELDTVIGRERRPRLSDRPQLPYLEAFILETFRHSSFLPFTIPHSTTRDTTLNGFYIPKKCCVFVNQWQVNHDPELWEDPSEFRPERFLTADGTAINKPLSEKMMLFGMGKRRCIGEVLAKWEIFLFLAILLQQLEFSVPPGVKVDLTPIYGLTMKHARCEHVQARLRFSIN
Sequence of CYP1A2 (P05177 whole entry): as above
Sequence of Potassium voltage-gated channel subfamily KQT member 5 (Homo sapiens) (Q9NR82 whole entry, the tested form may be a part): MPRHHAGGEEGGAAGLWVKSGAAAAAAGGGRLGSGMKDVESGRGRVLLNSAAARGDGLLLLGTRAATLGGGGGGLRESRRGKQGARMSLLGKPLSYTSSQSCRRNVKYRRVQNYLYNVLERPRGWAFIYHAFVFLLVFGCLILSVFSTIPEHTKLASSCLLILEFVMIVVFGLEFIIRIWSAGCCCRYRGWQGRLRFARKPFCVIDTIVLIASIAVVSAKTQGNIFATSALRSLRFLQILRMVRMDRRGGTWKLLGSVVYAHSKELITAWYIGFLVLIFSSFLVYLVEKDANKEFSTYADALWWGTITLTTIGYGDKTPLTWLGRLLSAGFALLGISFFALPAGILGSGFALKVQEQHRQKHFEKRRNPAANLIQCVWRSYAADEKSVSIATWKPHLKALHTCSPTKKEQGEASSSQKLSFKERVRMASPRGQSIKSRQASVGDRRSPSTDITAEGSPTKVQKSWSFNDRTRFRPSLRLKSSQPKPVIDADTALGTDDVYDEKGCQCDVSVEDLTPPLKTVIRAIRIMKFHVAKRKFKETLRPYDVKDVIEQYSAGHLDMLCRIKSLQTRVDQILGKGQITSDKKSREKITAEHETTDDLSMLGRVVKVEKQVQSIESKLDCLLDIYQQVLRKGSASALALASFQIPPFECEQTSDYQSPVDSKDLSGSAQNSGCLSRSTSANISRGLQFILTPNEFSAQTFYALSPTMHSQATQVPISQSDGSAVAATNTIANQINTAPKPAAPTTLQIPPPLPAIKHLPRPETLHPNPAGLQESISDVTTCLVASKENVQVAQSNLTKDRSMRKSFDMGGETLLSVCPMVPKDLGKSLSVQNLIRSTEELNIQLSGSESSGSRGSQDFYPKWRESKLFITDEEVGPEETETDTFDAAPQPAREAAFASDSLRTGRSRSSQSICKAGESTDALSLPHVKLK
Sequence of CYP3A4 (P08684 whole entry): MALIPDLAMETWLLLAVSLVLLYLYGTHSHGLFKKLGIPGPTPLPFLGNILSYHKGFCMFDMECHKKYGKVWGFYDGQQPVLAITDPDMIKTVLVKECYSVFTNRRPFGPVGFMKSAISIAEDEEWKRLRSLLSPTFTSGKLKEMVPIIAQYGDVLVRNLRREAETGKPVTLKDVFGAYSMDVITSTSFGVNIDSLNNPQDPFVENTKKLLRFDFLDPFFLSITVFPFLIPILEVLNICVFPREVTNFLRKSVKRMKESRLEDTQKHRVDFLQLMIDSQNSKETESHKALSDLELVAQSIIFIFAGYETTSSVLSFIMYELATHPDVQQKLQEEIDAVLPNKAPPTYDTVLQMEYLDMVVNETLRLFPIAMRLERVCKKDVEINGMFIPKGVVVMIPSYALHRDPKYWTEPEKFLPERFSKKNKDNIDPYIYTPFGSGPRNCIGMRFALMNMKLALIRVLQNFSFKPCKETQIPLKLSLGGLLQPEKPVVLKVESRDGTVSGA

Take `C#CCN(Cc1ccc(F)cc1)c1cc(C)c(NC(=O)OC)c(C)c1`: the CLint scaled in data set [1] amounted to 6.72 L/h/kg; in data set [7], 5.83 L/h/kg. Besides, the figures for the Activity in [2] and in data set [5] were 3.14 and 62.5%, respectively. The AUC(0-t) at 24 h turned out to be 0.533 µg·h/mL in data set [3] and 0.716 µg·h/mL in data set [8]. The compound further showed an IC50 in [4] of 142 µM. The inhibition at 0.5 h, up to 50 µM in [6] and in data set [9] was below 25% throughout.
With `CCOC(=O)Nc1ccc(NCc2ccc(F)cc2)cc1N` [EZOGABINE], the Activity in data set [10] came out at 87.5%.
